Results published in ChEMBL document CHEMBL4177746, “Discovery of orally efficacious RORγt inverse agonists. Part 2: Design, synthesis, and biological evaluation of novel tetrahydroisoquinoline derivatives” (Bioorg Med Chem, 2018).

Experiments:
[1] = (§1) AUC (0 to 8 hrs) in mouse at 1 mg/kg, po administered via cassette dose by LC-MS/MS analysis; assay type: ADME, organism-based; design: time < 8 hr, dose 1 mg/kg, route oral; conditions: in vivo
Procedure, shortened: (§2)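 Cassette oral dosing of mice at 1 mg/kg. Blood was sampled after dosing and centrifuged to give plasma. Plasma was deproteinized with acetonitrile containing internal standard, centrifuged, diluted with LC mobile phase and centrifuged again for analysis. Values are means of three determinations.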

[2] = Oral bioavailability in mouse at 1 mg/kg administered via cassette dose by LC-MS/MS analysis; assay type: ADME, organism-based; conditions: in vivo; procedure, shortened: as §2
[3] = system: Mus musculus; experiment: Effect on IFNgamma expression in po dosed Balb/c mouse measured after 24 hrs by qRT-PCR analysis; assay type: ADME, organism-based; conditions: in vivo
[4] = Cmax in Balb/c mouse at 3 mg/kg, po; assay type: ADME, organism-based; design: dose 3 mg/kg, route oral; conditions: in vivo
Procedure, shortened: (§3)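 Male Balb/c mice, 7 weeks old, received intradermal ear injection of recombinant mouse IL-23 (500 ng/10 μL PBS) under isoflurane. Compound was suspended in 0.5% methylcellulose and given orally at 3, 10 or 30 mg/kg, 30 min before and 8 h after IL-23. Plasma concentration was measured in parallel with the PD assay, giving Cmax and […].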

[5] = Cmax in Balb/c mouse at 10 mg/kg, po; assay type: ADME, organism-based; design: dose 10 mg/kg, route oral; conditions: in vivo; procedure, shortened: as §3
[6] = Cmax in Balb/c mouse at 30 mg/kg, po; assay type: ADME, organism-based; design: dose 30 mg/kg, route oral; conditions: in vivo; procedure, shortened: as §3
[7] = AUC (0 to 24 hrs) in Balb/c mouse at 3 mg/kg, po; assay type: ADME, organism-based; design: dose 3 mg/kg, time < 24 hr, route oral; conditions: in vivo
Procedure, shortened: (§4)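 Male Balb/c mice, 7 weeks old, received 3, 10 or 30 mg/kg orally as a suspension in 0.5% methylcellulose. Dosing was 30 min before and 8 h after intradermal ear injection of recombinant mouse IL-23 (500 ng in 10 μL PBS). Plasma drug levels were measured alongside this PD study, and AUC was taken over 0–24 h.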

[8] = AUC (0 to 24 hrs) in Balb/c mouse at 10 mg/kg, po; assay type: ADME, organism-based; design: time < 24 hr, dose 10 mg/kg, route oral; conditions: in vivo; procedure, shortened: as §4
[9] = AUC (0 to 24 hrs) in Balb/c mouse at 30 mg/kg, po; assay type: ADME, organism-based; design: time < 24 hr, dose 30 mg/kg, route oral; conditions: in vivo; procedure, shortened: as §4
[10] = system: Mus musculus; experiment: Drug uptake in po dosed Balb/c mouse; assay type: ADME, organism-based; conditions: in vivo; procedure, shortened: as §3
[11] = organism: Mus musculus; experiment: animal or person; conditions: Balb/c, po
[12] = system: Mus musculus; experiment: as §1; assay type: ADME, organism-based; design: time < 8 hr, dose 1 mg/kg, route oral; conditions: in vivo, 8 h; procedure, shortened: as §2

| AUC(0-t) at 8 h [1] | bioavailability [2] | Compound | other results |
| --- | --- | --- | --- |
| 162 ng·h/mL | 8.5% | COc1ccc([C@H](C(=O)Nc2cc(F)c([Si](C)(C)C)c(F)c2)N(C)C(=O)CCC(=O)O)cc1 |  |
| 619 ng·h/mL | 51% | COc1ccc2c(c1)CCN(C(=O)/C=C/C(=O)O)[C@H]2C(=O)Nc1cc(F)c([Si](C)(C)C)c(F)c1 |  |
| 29.5 ng·h/mL | 9% | COc1ccc2c(c1)OCCN(C(=O)c1cc(O)no1)[C@H]2C(=O)Nc1cc(F)c([Si](C)(C)C)c(F)c1 |  |
| 200 ng·h/mL | 11% | COc1ccc2c(c1)CCN(C(=O)c1cc(O)no1)[C@H]2C(=O)Nc1cc(F)c([Si](C)(C)C)c(F)c1 |  |
| 120 ng·h/mL | 13% | COc1ccc2c(c1)CCN(C(=O)CC1SC(=O)NC1=O)[C@H]2C(=O)Nc1cc(F)c([Si](C)(C)C)c(F)c1 (stereo not given in full) |  |
| 2500 ng·h/mL | 65% | COc1ccc2c(c1)CCN(C(=O)CC(C)CC(=O)O)[C@H]2C(=O)Nc1cc(F)c([Si](C)(C)C)c(F)c1 (stereo not given in full) |  |
| 6890 ng·h/mL | 94% | COc1ccc2c(c1)CCN(C(=O)CCCC(=O)O)[C@H]2C(=O)Nc1cc(F)c([Si](C)(C)C)c(F)c1 | Activity [3]: Non-Toxic; Cmax [4]: 1630 ng/mL; Cmax [5]: 7720 ng/mL; Cmax [6]: 19000 ng/mL; AUC(0-t) at 24 h [7]: 10700 ng·h/mL; AUC(0-t) at 24 h [8]: 48000 ng·h/mL; AUC(0-t) at 24 h [9]: 159000 ng·h/mL; Drug uptake [10]: Dose-dependent effect; ED50 [11]: 2.8 mg/kg |
| 2270 ng·h/mL | 40% | COc1ccc2c(c1)CCN(C(=O)CC(C)(C)CC(=O)O)[C@H]2C(=O)Nc1cc(F)c([Si](C)(C)C)c(F)c1 |  |
|  | 18% | COc1ccc([C@H](C(=O)Nc2cc(F)c([Si](C)(C)C)c(F)c2)N(C)C(=O)c2cc(O)no2)cc1 | AUC [12]: 374 ng·h/mL |
| 92 ng·h/mL | 14% | COc1ccc2c(c1)CCN(C(=O)CCCC(N)=O)[C@H]2C(=O)Nc1cc(F)c([Si](C)(C)C)c(F)c1 |  |
| 159 ng·h/mL | 34% | COc1ccc2c(c1)CCN(C(=O)CC(C)(O)CC(=O)O)[C@H]2C(=O)Nc1cc(F)c([Si](C)(C)C)c(F)c1 (stereo not given in full) |  |
| 1030 ng·h/mL | 84% | COc1ccc2c(c1)CCN(C(=O)CCCCC(=O)O)[C@H]2C(=O)Nc1cc(F)c([Si](C)(C)C)c(F)c1 |  |

| Compound | AUC(0-t) at 8 h [1] | bioavailability [2] | other results |
| --- | --- | --- | --- |
| COc1ccc2c(c1)CCN(C(=O)CCC(=O)O)[C@H]2C(=O)Nc1cc(F)c([Si](C)(C)C)c(F)c1 | 2500 ng·h/mL | 51% |  |
